# Rows were chosen to be rich in hits. Some 3% of all compounds tested hit in one or more screens of this group.
# M4 antag = CHRM4 antagonism in calcium assay; P08173; 0.73% of 360,000 active; CHO-hM4 cells, ACh EC80, Fluo-8 calcium fluorescence; AID 624125; inhibition, % at 3 µM;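 active means inhibition above its plate's cutoff, the mean inhibition of sample wells plus 3 SD, cut at about 27% in these data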;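 further: 0% = acetylcholine EC80 with DMSO and 100% = DMSO without agonist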
# M4 PAM = potentiates acetylcholine response at human M4 receptor | P08173 | CHO-K1 hM4/Gqi5, Fluo-8 calcium fluorescence, ACh EC20; 0% = ACh EC20, 100% = maximal ACh | activation, % at 3 µM | 0.4% of 360,000 active | AID 624126;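 active means activation above its plate's cutoff, the mean activation of sample wells plus 3 SD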
# TAAR1 antagonist = human TAAR1 antagonism; Q96RJ0; CHO RD-HGA16 TAAR1, Fluo-8 calcium fluorescence, antagonist; inhibition, % at 3 µM; 1.5% of 360,000 active;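 active means inhibition above a per-plate cutoff, the mean inhibition of test compounds on that plate plus 3 SD, cut at about 49% in these data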;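 further: 0% = DMSO plus EC80 beta-PEA response and 100% = DMSO alone without agonist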
# Target sequence (Q96RJ0 whole entry, looked up): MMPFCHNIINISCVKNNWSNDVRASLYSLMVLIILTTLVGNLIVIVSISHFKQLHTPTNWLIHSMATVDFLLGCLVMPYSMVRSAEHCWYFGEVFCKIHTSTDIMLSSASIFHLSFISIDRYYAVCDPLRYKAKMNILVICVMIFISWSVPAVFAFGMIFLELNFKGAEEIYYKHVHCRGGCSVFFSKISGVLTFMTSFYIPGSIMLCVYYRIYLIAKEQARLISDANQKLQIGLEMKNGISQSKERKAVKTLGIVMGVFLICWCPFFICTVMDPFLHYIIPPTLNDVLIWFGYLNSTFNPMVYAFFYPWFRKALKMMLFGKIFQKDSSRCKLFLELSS
#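 Test system: RD-HGA16 CHO cells with stable hTAAR1 and Gα16 / Probe or stimulus: EC80 β-phenethylamine stimulus / Times: seeding 17-24 h prior, 75-min 37 °C, 30-min RT dye loading / Detection: Fluo-8 calcium-sensitive fluorescence / Read-out basis: % inhibition scaled between DMSO and EC80 PEA controls / Repeats: singlicate, one well per test compound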
# TAAR1 agonist = human TAAR1 agonism; CHO RD-HGA16 TAAR1, Fluo-8 calcium fluorescence; vehicle wells 0%, saturating PEA agonist 100%; Q96RJ0; 0.99% of 360,000 active; activation, % at 3 µM;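 active means activation above the mean activation of all test compounds in the run plus 3 SD, cut at about 38% in these data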
#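 System: CHO RD-HGA16 cells carrying human TAAR1 plus Gα16; Incubation: 17-24 h seeding, 75 min 37 °C dye, 30 min RT; Measured by: Fluo-8 fluorescence, 5 s baseline then 140 s kinetic read; Control set: DMSO and PEA EC100; Replication: single well for each compound.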
# CHRM4 agonist = CHRM4 agonism in calcium assay. CHO-K1 hM4/Gqi5, Fluo-8 calcium fluorescence; vehicle 0%, full acetylcholine response 100%. P08173. activation, % at 3 µM. AID 624127. 0.14% of 360,000 active;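 active means activation above the run mean over all test wells plus 3 SD, cut at about 32% in these data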;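 further: peak over basal fluorescence ratio per well then scaled between controls; 0% = DMSO wells and 100% = acetylcholine at EC100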
# Active calls of the source: *; · = no result given.
SMILES,M4 antag,M4 PAM,TAAR1 antagonist,TAAR1 agonist,CHRM4 agonist
CCN(CC)CCSc1nc2ccccc2n1Cc1ccccc1,36*,-17,9,2,2
CCCC1=NN2C(=N)/C(=C\c3cc(C)n(-c4cc(C)cc(C)c4)c3C)C(=O)N=C2S1,-7,-28,53*,42*,22
Nc1cc(=O)n(Cc2ccccc2)c(N)c1C(=O)NCc1ccccc1,·,·,-2,4,·
Cc1ccc(C(=O)NCC(=O)OCC(=O)c2cc(C)n(Cc3ccco3)c2C)cc1,8,6,0,-2,-1
O=C(CSc1nc2ccc([N+](=O)[O-])cc2[nH]1)c1ccc2ccccc2c1,21,-15,52*,7,7
CN(C)c1ccc(/C=C/c2nc3ccccc3c(=O)n2-c2ccc(C(=O)O)cc2)cc1,16,-18,39,33,55*
CC(C)(C)c1ccc(C(=O)N2CCC2(C)C(=O)Nc2ccc3nc[nH]c3c2)cc1 (configuration not stated),-2,-2,·,·,8
CN1CCN(c2cc(CNC[C@H]3O[C@@H](n4cnc5c(=O)[nH]c(N)nc54)[C@H](O)[C@@H]3O)ccc2F)CC1,-8,1,14,2,0
CC(C)=CC(=O)NCCc1ccccc1,1,-2,14,42*,1
Cc1ccc2c(c1)N(CCC(=O)NCC1COc3ccccc3O1)C(=O)CO2 (configuration not stated),14,-8,16,6,2
COc1ccc2c(n1)Sc1nc3ccccc3nc1N2,1,-3,17,22,54*
Cn1nc(C(C)(C)C)cc1C(=O)NCc1cc(F)cc2c1OCOC2,23,-12,50*,9,20
COc1cccc(CN2C(=O)C(C)N(C(=O)c3c(F)cccc3F)c3ccccc32)c1 (configuration not stated),8,-12,47,4,13
Cc1ccc(S(=O)(=O)N2CCOCC2)cc1C(=O)Nc1ccncc1,5,-4,9,-2,0
Cc1ccccc1Nc1nc(N)nc(CSc2nc3ccccc3c(=O)n2C)n1,3,0,59*,13,9
Cc1ccc(C)c(N2C(=O)CN=C2Nc2ccccc2Cl)c1,0,22*,8,3,1
COc1cc(/C=C/C(=O)OCC(=O)N2CCCc3ccccc32)ccc1O,14,0,22,5,7
CCCCC(c1nc2ccccc2[nH]1)n1c(=O)c(-c2ccccc2)nc2cc(C)c(C)cc21 (configuration not stated),-2,21*,-16,-1,2
Cc1ccc(S(=O)(=O)N2CCOCC2)cc1NC(=O)c1cc(-c2ccccn2)nc2ccccc12,11,-29,49*,14,12
Cc1ccc(-n2ncc3c(N4CCCC4)ncnc32)c(C)c1,-1,11,9,4,0
Cc1cc(C)cc(NC(=O)c2nnn(Cc3cc(C)ccc3C)c2N)c1,15,-10,·,·,32*
CN(Cc1nccs1)C(=O)c1ccc(OC2CCN(CCc3ccccc3)CC2)cc1,21,-13,-4,1,5
Cc1cc(NC(=O)Cc2c(C)[nH]c3ccccc23)ccc1Oc1cccnc1,·,·,6,7,·
COc1ccc(C(=O)/C=C/C(=O)N(CC(=O)NC2CCCCC2)Cc2ccccc2)c(O)c1,-11,5,66*,41*,4
Cn1nc(C(=O)Nc2cccc(C(F)(F)F)c2)c2ccccc2c1=O,13,31*,3,10,-3
CCN(CC)CCCCN1c2ccccc2Sc2ccccc21,73*,-17,5,17,10
Clc1ccc(C(c2cccs2)N2CCNCC2)cc1 (configuration not stated),15,-14,6,6,4
Cc1cccc(Nc2nc(N)nc(N)c2N=O)c1,-16,3,-56,45*,3

# Screening data: PubChem, The Scripps Research Institute Molecular Screening Center
